Measured values taken from ChEMBL document CHEMBL4000219, “Synthesis and biological evaluation of naphthoquinone-coumarin conjugates as topoisomerase II inhibitors” (Bioorg Med Chem Lett, 2017).
pIC50: −log10 of the molar value. The source made the active and inactive calls. The rule behind the calls is not given here.

Legend:
[1] = tested on: Escherichia coli; test: Inhibition of Escherichia coli DNA topisomerase-1 assessed as reduction in enzyme-mediated relaxation of supercoiled pBlueScript 2 KS+ DNA substrate at 100 uM after 1 hr by agarose gel electrophoresis method
Procedure, shortened: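 2.5U E. coli TopoI acting on supercoiled monomer substrate, in 1% (v/v) DMSO. Chloroquine and etoposide as controls. Agarose gel run without ethidium bromide separates supercoiled substrate from relaxed products.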

[2] = tested on: Escherichia coli; test: Inhibition of Escherichia coli DNA gyrase assessed as reduction in enzyme-mediated supercoiling activity at 100 uM using ladder of partially relaxed pBlueScript 2 KS+ DNA as substrate after 1 hr by agarose gel electrophoresis method
Procedure, shortened: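 2.5U E. coli DNA gyrase acting on a ladder of partially relaxed forms as substrate, in 1% (v/v) DMSO. Agarose gel run without ethidium bromide separates the relaxed ladder from monomeric supercoiled product.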

[3] = molecular target: T1, DNA topoisomerase 2-alpha (Homo sapiens, UniProt P11388); test: Inhibition of human topoisomerase-2 alpha expressed in baculovirus infected insect cells assessed as reduction in enzyme-meditaed supercoiled pRYG DNA substrate relaxation at 100 uM in presence of buffer containing DTT after 30 mins by agarose gel electrophoresis method
T1 sequence (P11388 whole entry): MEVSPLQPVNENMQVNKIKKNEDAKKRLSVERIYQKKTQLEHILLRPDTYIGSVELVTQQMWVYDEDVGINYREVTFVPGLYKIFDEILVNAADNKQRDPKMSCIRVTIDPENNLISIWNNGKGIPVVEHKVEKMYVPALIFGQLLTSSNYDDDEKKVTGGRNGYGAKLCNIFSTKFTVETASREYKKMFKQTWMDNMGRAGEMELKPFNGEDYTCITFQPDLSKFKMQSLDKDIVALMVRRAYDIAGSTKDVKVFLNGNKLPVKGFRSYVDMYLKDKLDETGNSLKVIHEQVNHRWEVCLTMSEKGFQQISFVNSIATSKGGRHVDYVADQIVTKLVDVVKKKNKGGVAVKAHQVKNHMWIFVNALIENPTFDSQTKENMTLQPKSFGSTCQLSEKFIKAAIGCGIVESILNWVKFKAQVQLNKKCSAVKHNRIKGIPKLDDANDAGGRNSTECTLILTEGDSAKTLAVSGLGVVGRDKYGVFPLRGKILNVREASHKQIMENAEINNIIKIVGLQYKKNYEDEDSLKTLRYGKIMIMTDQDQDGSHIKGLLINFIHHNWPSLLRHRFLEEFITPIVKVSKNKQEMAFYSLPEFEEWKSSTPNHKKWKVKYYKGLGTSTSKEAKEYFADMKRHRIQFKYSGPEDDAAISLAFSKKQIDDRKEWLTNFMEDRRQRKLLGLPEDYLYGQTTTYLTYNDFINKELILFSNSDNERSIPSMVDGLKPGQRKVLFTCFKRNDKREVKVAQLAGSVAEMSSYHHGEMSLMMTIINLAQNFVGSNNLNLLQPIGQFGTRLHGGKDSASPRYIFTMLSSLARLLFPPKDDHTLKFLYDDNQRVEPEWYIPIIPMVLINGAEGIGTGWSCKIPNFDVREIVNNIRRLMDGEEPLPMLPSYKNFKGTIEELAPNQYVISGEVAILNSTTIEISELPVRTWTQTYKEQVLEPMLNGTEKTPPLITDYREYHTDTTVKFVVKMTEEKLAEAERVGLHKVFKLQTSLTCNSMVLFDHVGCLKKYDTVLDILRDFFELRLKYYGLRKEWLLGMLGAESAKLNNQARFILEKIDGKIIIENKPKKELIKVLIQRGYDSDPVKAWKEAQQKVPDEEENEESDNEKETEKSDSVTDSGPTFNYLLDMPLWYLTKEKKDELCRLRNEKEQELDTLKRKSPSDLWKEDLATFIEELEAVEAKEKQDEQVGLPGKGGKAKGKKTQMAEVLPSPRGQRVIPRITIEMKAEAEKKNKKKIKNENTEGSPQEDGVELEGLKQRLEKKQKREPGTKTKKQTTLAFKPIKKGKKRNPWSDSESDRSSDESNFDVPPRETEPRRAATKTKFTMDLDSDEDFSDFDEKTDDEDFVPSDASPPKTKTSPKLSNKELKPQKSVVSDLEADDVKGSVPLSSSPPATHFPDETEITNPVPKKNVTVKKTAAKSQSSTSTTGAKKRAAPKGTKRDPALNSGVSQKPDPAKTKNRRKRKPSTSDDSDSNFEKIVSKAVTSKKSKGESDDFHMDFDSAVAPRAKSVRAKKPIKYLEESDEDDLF
Procedure, shortened: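 2U hTopoII on covalently closed negatively supercoiled pRYG plasmid, in 1% (v/v) DMSO. Commercial reaction buffer containing DTT. Etoposide, ICRF-187 and merbarone as controls. Agarose gel run without ethidium bromide separates supercoiled forms from relaxed topoisomers.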

[4] = molecular target: T1, DNA topoisomerase 2-alpha; test: Inhibition of human topoisomerase-2 alpha expressed in baculovirus infected insect cells assessed as reduction in enzyme-meditaed supercoiled pRYG DNA substrate relaxation at 100 uM in presence of buffer containing 2-mercaptoethanol after 30 mins by agarose gel electrophoresis method
Procedure, shortened: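 2U hTopoII on covalently closed negatively supercoiled pRYG plasmid, in 1% (v/v) DMSO. Home-made reaction buffer with 2-mercaptoethanol as reducing agent. Etoposide, ICRF-187 and merbarone as controls. Agarose gel run without ethidium bromide separates supercoiled substrate from relaxed topoisomers.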

[5] = molecular target: T1, DNA topoisomerase 2-alpha; test: Inhibition of human topoisomerase-2 alpha expressed in baculovirus infected insect cells assessed as reduction in enzyme-meditaed supercoiled pRYG DNA substrate relaxation in presence of buffer containing DTT after 30 mins by agarose gel electrophoresis method
Procedure, shortened: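 hTopoII relaxation of supercoiled pRYG plasmid in commercial DTT-containing reaction buffer, with compounds at 10, 30 and 100. Gel bands quantified as percent inhibition. Three independent assays, mean + SEM.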

[6] = molecular target: T1, DNA topoisomerase 2-alpha; test: Poison activity at human topoisomerase-2 alpha expressed in baculovirus infected insect cells assessed as stabilization of cleavage complex at 100 uM using pRYG DNA as substrate after 10 mins by ethidium bromide staining based agarose gel electrophoresis method
Procedure, shortened: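 Cleavage assay: 10U hTopoII on negatively supercoiled pRYG plasmid, in 1% (v/v) DMSO. Etoposide as positive control. Agarose gel run in the presence of ethidium bromide separates supercoiled substrate from linearized plasmid intermediate.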

[7] = molecular target: T1, DNA topoisomerase 2-alpha; test: (§1) Inhibition of human topoisomerase-2 alpha ATPase activity expressed in baculovirus infected insect cells assessed as disappearance of NADH at 10 uM using pBR322 DNA as substrate preincubated for 10 mins followed by ATP addition measured up to 35 mins by spectrophotometric based pyruvate kinase/lactate dehydrogenase coupled enzyme assay relative to control
Procedure, shortened: (§2)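 hTopoII ATPase measured in an ATPase/pyruvate kinase/lactate dehydrogenase linked assay as decline of NADH absorbance at 340 nm. Activity expressed as percent of 1% DMSO control.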

[8] = molecular target: T1, DNA topoisomerase 2-alpha; test: as §1, with “at 30” for “at 10”; procedure, shortened: as §2
[9] = molecular target: T1, DNA topoisomerase 2-alpha; test: as §1, with “at 100” for “at 10”; procedure, shortened: as §2
[10] = tested on: Escherichia coli; test: Inhibition of Escherichia coli DNA topisomerase-1 assessed as reduction in enzyme-mediated unwinding activity at 100 uM using ladder of partially relaxed pBlueScript 2 KS+ DNA as substrate after 1 hr by agarose gel electrophoresis method
Procedure, shortened: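 E. coli TopoI unwinding assay for intercalation: a ladder of partially relaxed forms as substrate, in 1% (v/v) DMSO. Chloroquine as control. Agarose gel run without ethidium bromide separates the ladder from relaxed products.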

| SMILES | inhibition [1] | inhibition [2] | inhibition [3] | inhibition [4] | pIC50 [5] | Activity [6] | inhibition [7] | inhibition [8] | inhibition [9] | inhibition [10] |
| --- | --- | --- | --- | --- | --- | --- | --- | --- | --- | --- |
| CCN(CC)CCCC(C)Nc1ccnc2cc(Cl)ccc12 (centres undefined) | Active | – | – | – | – | – | – | – | – | – |
| O=C(O)c1cn(C2CC2)c2cc(N3CCNCC3)c(F)cc2c1=O | – | Active | – | – | – | – | – | – | – | – |
| O=C1C(O)=C(C(c2ccccc2F)c2c(O)c3ccccc3oc2=O)C(=O)c2ccccc21 (centres undefined) | inactive | inactive | Active | Active | 4.52 to 5.00 | inactive | 24% | 30% | 82% | inactive |
| O=C1C(O)=C(C(c2ccc(Br)cc2)c2c(O)c3ccccc3oc2=O)C(=O)c2ccccc21 (centres undefined) | inactive | inactive | Active | Active | 4.52 to 5.00 | inactive | 40% | 57% | 96% | inactive |
| O=C1C(O)=C(C(c2ccccc2)c2c(O)c3ccccc3oc2=O)C(=O)c2ccccc21 (centres undefined) | inactive | inactive | Active | Active | 4.52 to 5.00 | inactive | 69% | 87% | 94% | inactive |
| O=C1NC(=S)NC(=O)C1C(=O)Nc1ccccc1 | – | – | Active | inactive | – | – | – | – | – | – |
| O=C1C(O)=C(C(c2ccc3c(c2)OCO3)c2c(O)c3ccccc3oc2=O)C(=O)c2ccccc21 (centres undefined) | inactive | inactive | Active | Active | 4.52 to 5.00 | inactive | 43% | 67% | 94% | inactive |
| COc1cc([C@@H]2c3cc4c(cc3[C@@H](O[C@@H]3O[C@@H]5CO[C@@H](C)O[C@H]5[C@H](O)[C@H]3O)[C@H]3COC(=O)[C@H]23)OCO4)cc(OC)c1O | – | – | Active | inactive | – | Active | – | – | – | – |
| O=C1C(O)=C(C(c2ccc([N+](=O)[O-])cc2)c2c(O)c3ccccc3oc2=O)C(=O)c2ccccc21 (centres undefined) | inactive | inactive | Active | Active | 4.52 to 5.00 | inactive | 34% | 39% | 61% | inactive |
| C[C@@H](CN1CC(=O)NC(=O)C1)N1CC(=O)NC(=O)C1 | – | – | Active | inactive | – | – | – | – | – | – |
| O=C1C(O)=C(C(c2ccc(F)cc2)c2c(O)c3ccccc3oc2=O)C(=O)c2ccccc21 (centres undefined) | inactive | inactive | Active | Active | 4.52 to 5.00 | inactive | 67% | 90% | 94% | inactive |
| O=C1C(O)=C(C(c2ccc(Cl)cc2)c2c(O)c3ccccc3oc2=O)C(=O)c2ccccc21 (centres undefined) | inactive | inactive | Active | Active | 4.52 to 5.00 | inactive | 61% | 78% | 94% | inactive |
